Most compounds without a hit are left out; they make up all but 11% or so of the library.
M1 antagonist – antagonists of rat M1 muscarinic receptor; CHO-M1 cells, Fluo-4 calcium, ACh EC80 antagonist mode; hits give low values; B-score at 10 µM; actives 3.4% (n = 64,000); AID 628, 2007; Muscarinic acetylcholine receptor M1 (Rattus norvegicus), P08482;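 active = calcium fluorescence response, raw or row-and-column corrected B-score, differing from the plate sample mean either way at a set confidence level, mostly lower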
D1 mod – D1 CRE-luciferase signal change, two-sided – cell-based, HEK293 D1, dopamine EC30, D1 allosteric modulator project, primary screen. D(1A) dopamine receptor (Homo sapiens), P21728. dopamine EC30 potentiation; actives deviate in either direction. B-score at 10 µM. AID 641, 2007. actives 5.9% (n = 58,000);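 active = luminescence count or its row- and column-corrected plate score outside the 99.7% band of the plate's sample wells, on either side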
Target sequence (P21728 whole entry, looked up): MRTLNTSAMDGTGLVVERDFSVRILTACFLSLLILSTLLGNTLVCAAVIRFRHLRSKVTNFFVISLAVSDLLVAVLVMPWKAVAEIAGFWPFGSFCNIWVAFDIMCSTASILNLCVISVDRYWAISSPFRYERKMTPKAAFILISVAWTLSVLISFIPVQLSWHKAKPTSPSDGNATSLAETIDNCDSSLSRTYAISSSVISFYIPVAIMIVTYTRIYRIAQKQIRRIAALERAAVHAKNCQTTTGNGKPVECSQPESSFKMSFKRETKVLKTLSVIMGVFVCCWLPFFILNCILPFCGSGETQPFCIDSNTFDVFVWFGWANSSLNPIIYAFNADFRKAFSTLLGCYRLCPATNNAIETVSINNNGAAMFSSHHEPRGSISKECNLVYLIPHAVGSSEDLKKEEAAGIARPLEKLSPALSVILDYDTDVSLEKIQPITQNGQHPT
S1P3 agonist – human S1P3 receptor agonists, primary screen, cell-based, primary and confirmation, NFAT-BLA reporter; actives 0.1% (n = 60,000); activation, % at 4.5 µM; S1P3 NFAT-BLA reporter cells, agonism, FRET ratio; relative to 1 µM S1P, basal subtracted; AID 373, 2006; Sphingosine 1-phosphate receptor 3 (Homo sapiens), Q99500;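 active = activation above the screen-wide mean plus 3 SD, cut at about 4.5% in these data, passing the limit was not always enough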
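Measure – % activation relative to 1 µM S1P (100%), per plate · System – stable CHO line with human S1P3, Gα16, NFAT-BLA reporter · Timing – cells plated overnight, compound 4 h 37 °C, substrate 2 h RT · Technique – fluorescent BLA substrate, ex 405 nm, em 460/535 nm ratio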
M1 agonist – M1 muscarinic receptor agonists, primary screen, CHO-M1 cells, Fluo-4 calcium, agonist mode. Fluo-4 calcium fluorescence; hits give high values. Muscarinic acetylcholine receptor M1. actives 3% (n = 64,000). B-score at 10 µM;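 active = fluorescence rise, raw or as B-score row- and column-corrected plate score, outside the 99.7% band of its plate's samples, either direction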
S1P1 ag-PAM – S1P1 agonists and agonism potentiators, primary screen, cell-based, primary and confirmation screens, CRE-bla reporter | S1P1 CRE-bla cells, forskolin, beta-lactamase FRET, potentiator mode; S1P1 agonist co-added at EC20, 2 nM; 100% = saturating reference agonist, 0% = basal | activation, % at 9.5 µM | AID 449, 2006 | actives 0.57% (n = 56,000);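 active = activation above a cutoff set at the mean activation of all tested compounds plus 3 SD, cut at about 54% in these data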;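 note: forskolin at 4 µM as EC80 and the EC20 agonist is SEW2871; 100% = SEW2871 at its EC100 plus forskolin at EC80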
D1 mod confirm – D1 receptor positive allosteric modulators, retest, confirmation, cell-based, HEK293 D1, CRE-luciferase, duplicate; shares compounds with D1 mod; dopamine EC30 potentiation; hits give high values; luminescence at 10 µM; actives 88% (n = 2,200); AID 642, 2007;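 active = luminescence in either of two replicates above the same-plate mean plus 3 SD of the low-dose dopamine control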
D1 no dopamine – D1 receptor agonism without dopamine, confirmation, mechanism study for D1 allosteric modulator project, cell-based, HEK293 D1, CRE-luciferase, secondary assay 1; shares compounds with D1 mod; luminescence, no dopamine; hits give high values; luminescence at 10 µM; actives 0.8% (n = 1,900); in the data active = luminescence above about 3900
Isoprot counter – alters isoproterenol CRE-luciferase response in HEK293 cells. shares compounds with D1 mod. luminescence at 10 µM. AID 647. HEK293 D1 CRE-luciferase, isoproterenol EC30 counter-screen; hits give high values. actives 63% (n = 2,200);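 active = luminescence in either replicate above plate mean of wells with a partly effective reference agonist dose plus 3 SD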;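 note: isoproterenol raises cAMP through native beta-adrenoceptor Gs so signal bypasses D1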
* = called active by the depositor; · = no result shown.

SMILES | M1 antagonist | D1 mod | S1P3 agonist | M1 agonist | S1P1 ag-PAM | D1 mod confirm | D1 no dopamine | Isoprot counter
N#CCCCn1c(-c2ccccc2)noc1=O | 0.15 | 6.36* | -0.6 | -0.275 | -0.4 | 4628 | 1604 | 2940
CCC(C)NC(=O)c1ccccc1NC(=O)CN1C(=O)c2ccccc2S1(=O)=O (centres undefined) | -0.345 | -0.954 | -0.3 | -0.694 | -16.5 | · | · | ·
N=c1c(C(=O)NCc2ccccc2)cc2c(=O)n3ccccc3nc2n1CCCN1CCOCC1 | -1.63 | -1.11 | 2.6 | 0.0948 | -37.6 | · | · | ·
CCn1c(=O)c(C(=O)Nc2cccnc2)c(O)c2ccccc21 | -0.2 | 0.836 | -0.7 | -0.0484 | 1.3 | · | · | ·
Cn1c(=O)c2c(-c3ccccc3)n(N3CCOCC3)cc2n(C)c1=O | 0.833 | 3.31* | 0.9 | 0.987 | -9.4 | 6320* | 1616 | 2720
CC(C)n1c(SCC(N)=O)nc2c1c(=O)[nH]c(=O)n2C | -0.331 | -0.0813 | -1.4 | 0.5 | 4.6 | · | · | ·
Cn1c(SCc2ccccc2F)nc2cccnc21 | -0.53 | 7.37* | -0.9 | -0.374 | -2.4 | 7412* | 1864 | 2900*
CC(=O)Nc1cc2c(cc1C(=O)C(C)C)OCCO2 | 1.23 | 5.27* | -0.1 | -0.953 | -9.1 | 14100* | · | 3040*
CC(=O)Nc1ccc(N/C=C/C(=O)c2ccc(C)o2)cc1 | 0.216 | -2.38 | -1.4 | 1.07 | 2.8 | · | · | ·
CCOc1cc2[nH]c(=O)n(CCCCC(=O)NC3CCCCC3)c(=O)c2cc1OCC | 1.16 | 0.931 | -0.8 | 0.376 | 3.7 | · | · | ·
c1cn(-c2ncnc3sc4c(c23)CCCC4)cn1 | 0.554 | 4.3 | -0.6 | -0.308 | 15.4 | · | · | ·
CCOC(=O)c1c(CN2CCN(C)CC2)oc2ccc(O)cc12 | -1.04 | -0.149 | -0.3 | 0.076 | -19.4 | · | · | ·
COc1ccc(-c2cc(C(F)(F)F)nc(SCC(=O)N3CCOCC3)n2)cc1OC | -0.753 | 22.9* | 0.6 | 1.92 | -40.8 | 16556* | 1792 | 5128*
CCOc1cc(N2CCOCC2)c(OCC)cc1NC(=O)Cc1cn2ccsc2n1 | -0.851 | 1.38 | -0.1 | 0.0431 | -13.2 | · | · | ·
COc1ccc(-c2nc(CSCC(=O)N3CCN(c4cccc(C)c4)C(C)C3)c(C)o2)cc1OC (centres undefined) | 0.000703 | 11.6* | 0.5 | 0.135 | -20.3 | 12288* | · | 3596*
Cc1noc(C)c1CSc1ncnc2ccccc12 | -0.303 | 3.86* | -0.1 | -0.0182 | -31.6 | 7560* | 1844 | 3264
CCCCN1CN(S(=O)(=O)c2cccs2)c2nc3ccccc3nc21 | 0.981 | 8.37* | -1.1 | 0.399 | 5.9 | 13480* | 1328 | 3756*
COC(=O)c1sccc1NC(=O)c1ccncc1 | 0.405 | 11.1* | -0.5 | -0.884 | · | 14580* | 1608 | 4076*
Cc1ccccc1S(=O)(=O)Cc1ccc(C(=O)NCc2cccnc2)o1 | 0.39 | 0.351 | -0.4 | 0.656 | -1.1 | · | · | ·
Cc1nc2sc(C(c3ccccc3)N3CCN(C)CC3)c(O)n2n1 (centres undefined) | -0.456 | 0.0144 | -1.0 | 0.0013 | -14.2 | · | · | ·
COc1ccc(C2CC(=O)c3cnc(NC(=O)c4ccccc4)nc3C2)cc1OC (centres undefined) | -0.308 | 4.57* | -1.2 | 0.0543 | -26.8 | 9012* | 1692 | 3456*

Bioassay records: PubChem BioAssay, several laboratories
